According to ChEMBL document CHEMBL4396915, “Synthesis of new thiazolyl-pyrazolyl-1,2,3-triazole derivatives as potential antimicrobial agents” (2019):
≈ marks a conversion by molar mass, not a printed value. Calls of active or inactive are those of the source. No cut-off for these calls is given here.

How the values were obtained:
Type in all cases: functional
[1] = system: Staphylococcus epidermidis; assay: Antibacterial activity against Staphylococcus albus NCIM 2178 assessed as zone of inhibition at 80 ug/well incubated for 24 to 48 hrs by agar well diffusion method; conditions: for zone of inhibition at 80 µg/disc: read-out: IZ
Outline: (§1)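 Strains from NCIM kept on nutrient agar slants at 4 C and grown overnight at 37 C in nutrient broth. 500 microlitres of 24-48 h culture swabbed onto nutrient agar. Compounds in DMSO loaded into 5 mm wells, with a DMSO vehicle plate and streptomycin reference. Incubated 24-48 h at 37 C. Zone of inhibition measured in mm and averaged over 4 replicates.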

Aspergillus niger [2] = assay: Antifungal activity against Aspergillus niger NCIM 504 assessed as inhibition of fungal growth incubated for 48 to 72 hrs by broth microdilution susceptibility method
Outline: (§2)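 Tube micro-dilution in Sabouraud liquid medium. Stocks were made in DMSO and serially diluted twofold in broth to final […]. Tubes inoculated with organisms grown in potato dextrose broth and held 48-72 h at 30 C. MIC is the lowest concentration with no growth. DMSO and uninoculated-media controls were included, in triplicate.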

Rhodotorula glutinis [3] = assay: Antifungal activity against Rhodotorula glutinis NCIM 3168 assessed as inhibition of fungal growth incubated for 48 to 72 hrs by broth microdilution susceptibility method; outline: as §2
Candida albicans [4] = assay: Antifungal activity against Candida albicans NCIM 3100 assessed as zone of inhibition at 80 ug/well incubated for 48 to 72 hrs by agar well diffusion method; conditions: for zone of inhibition at 80 µg/disc: read-out: IZ
Outline: (§3)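 Fungi kept on potato dextrose agar slants and grown in potato dextrose broth. 500 microlitres of 48-72 h spore suspension swabbed onto Mueller Hinton agar. Compounds in DMSO loaded into 5 mm wells, with a DMSO vehicle plate and fluconazole/ravuconazole positive-control plate. Incubated 48-72 h at 30 C. Clear zone measured in mm, mean of five replicates.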

Candida albicans [5] = assay: Antifungal activity against Candida albicans NCIM 3100 assessed as inhibition of fungal growth incubated for 48 to 72 hrs by broth microdilution susceptibility method; outline: as §2
Rhodotorula glutinis [6] = assay: Antifungal activity against Rhodotorula glutinis NCIM 3168 assessed as zone of inhibition at 80 ug/well incubated for 48 to 72 hrs by agar well diffusion method; conditions: for zone of inhibition at 80 µg/disc: read-out: IZ; outline: as §3
Aspergillus niger [7] = assay: Antifungal activity against Aspergillus niger NCIM 504 assessed as zone of inhibition at 80 ug/well incubated for 48 to 72 hrs by agar well diffusion method; conditions: for zone of inhibition at 80 µg/disc: read-out: IZ; outline: as §3
Escherichia coli = assay: Antibacterial activity against Escherichia coli NCIM 2574 assessed as zone of inhibition at 80 ug/well incubated for 24 to 48 hrs by agar well diffusion method; conditions: for zone of inhibition at 80 µg/disc: read-out: IZ; outline: as §1
Proteus mirabilis = assay: Antibacterial activity against Proteus mirabilis NCIM 2388 assessed as zone of inhibition at 80 ug/well incubated for 24 to 48 hrs by agar well diffusion method; outline: as §1

Row | MIC (Aspergillus niger [2]) | MIC (Rhodotorula glutinis [3]) | MIC (Candida albicans [5]) | SMILES | zone of inhibition at 80 µg/disc [1] [mm] | zone of inhibition at 80 µg/disc (Candida albicans [4]) [mm] | zone of inhibition at 80 µg/disc (Rhodotorula glutinis [6]) [mm] | zone of inhibition at 80 µg/disc (Aspergillus niger [7]) [mm] | zone of inhibition at 80 µg/disc (Escherichia coli) [mm] | inhibition zone (IZ) (Proteus mirabilis) | inhibition zone (IZ) [1] | inhibition zone (IZ) (Rhodotorula glutinis [6]) | inhibition zone (IZ) (Aspergillus niger [7]) | inhibition zone (IZ) (Escherichia coli) | inhibition zone (IZ) (Candida albicans [4]) | zone of inhibition at 80 µg/disc (Proteus mirabilis; read-out: IZ) [mm]
1 | 31.2 µg/mL (≈ 61.4 µM) | 62.5 µg/mL (≈ 123 µM) | inactive | Cc1nc(-c2ccccc2)sc1-c1nn(-c2ccccc2)cc1-c1cn(Cc2ccc(Cl)cc2)nn1 | 12.2 | 11.5 | 19 | 13.6 | 13.2 | inactive | – | – | – | – | – | –
2 | 62.5 µg/mL (≈ 109 µM) | 62.5 µg/mL (≈ 109 µM) | 125 µg/mL (≈ 219 µM) | Cc1nc(-c2ccc(Br)cc2)sc1-c1nn(-c2ccccc2)cc1-c1cn(Cc2ccc(F)cc2)nn1 | 12 | 12 | 11.7 | 17 | 11.8 | inactive | – | – | – | – | – | –
3 | 125 µg/mL (≈ 239 µM) | 125 µg/mL (≈ 239 µM) | 250 µg/mL (≈ 478 µM) | Cc1ccc(Cn2cc(-c3cn(-c4ccccc4)nc3-c3sc(-c4ccc(Cl)cc4)nc3C)nn2)cc1 | 12 | 13.8 | 11.4 | 11.4 | 12.4 | inactive | – | – | – | – | – | –
4 | 62.5 µg/mL (≈ 123 µM) | 125 µg/mL (≈ 247 µM) | inactive | Cc1ccc(-c2nc(C)c(-c3nn(-c4ccccc4)cc3-c3cn(Cc4ccc(F)cc4)nn3)s2)cc1 | 11.2 | 12.5 | 16.2 | 16.3 | 10.6 | inactive | – | – | – | – | – | –
5 | inactive | inactive | inactive | Cc1nc(-c2ccc(Br)cc2)sc1-c1nn(-c2ccccc2)cc1-c1cn(Cc2ccc(Br)cc2)nn1 | – | 15 | – | – | – | inactive | inactive | inactive | inactive | inactive | – | –
6 | 62.5 µg/mL (≈ 106 µM) | 125 µg/mL (≈ 213 µM) | 125 µg/mL (≈ 213 µM) | Cc1nc(-c2ccc(Br)cc2)sc1-c1nn(-c2ccccc2)cc1-c1cn(Cc2ccc(Cl)cc2)nn1 | – | 14.8 | 14.8 | 13.5 | 11 | inactive | inactive | – | – | – | – | –
7 | 62.5 µg/mL (≈ 119 µM) | 125 µg/mL (≈ 237 µM) | 250 µg/mL (≈ 474 µM) | Cc1nc(-c2ccc(Cl)cc2)sc1-c1nn(-c2ccccc2)cc1-c1cn(Cc2ccc(F)cc2)nn1 | 11.3 | 13.8 | 20 | 12.5 | 12.2 | inactive | – | – | – | – | – | –
8 | 31.2 µg/mL (≈ 55.1 µM) | 125 µg/mL (≈ 220 µM) | inactive | Cc1ccc(Cn2cc(-c3cn(-c4ccccc4)nc3-c3sc(-c4ccc(Br)cc4)nc3C)nn2)cc1 | 12.6 | 14.6 | 13.3 | 12.4 | 11.6 | inactive | – | – | – | – | – | –
9 | 125 µg/mL (≈ 254 µM) | 125 µg/mL (≈ 254 µM) | 125 µg/mL (≈ 254 µM) | Cc1nc(-c2ccccc2)sc1-c1nn(-c2ccccc2)cc1-c1cn(Cc2ccc(F)cc2)nn1 | 10 | 15.8 | 14.6 | 16.4 | 11 | inactive | – | – | – | – | – | –
10 | 31.2 µg/mL (≈ 55.1 µM) | 62.5 µg/mL (≈ 110 µM) | 125 µg/mL (≈ 220 µM) | Cc1ccc(-c2nc(C)c(-c3nn(-c4ccccc4)cc3-c3cn(Cc4ccc(Br)cc4)nn3)s2)cc1 | 12.2 | 14 | 18.8 | 14.4 | 11 | inactive | – | – | – | – | – | –
11 | – | – | – | CN[C@@H]1[C@H](O[C@H]2[C@H](O[C@H]3[C@H](O)[C@@H](O)[C@H](N=C(N)N)[C@@H](O)[C@@H]3N=C(N)N)O[C@@H](C)[C@]2(O)C=O)O[C@@H](CO)[C@H](O)[C@H]1O [STREPTOMYCIN] | 21.6 | – | – | – | 25 | – | – | inactive | inactive | – | inactive | 18.5
